Assay results published in ChEMBL document CHEMBL1144581, “alpha-Amino acid derivatives as proton pump inhibitors and potent anti-ulcer agents” (2007).
Blank lines part the entries; values can stand above or below the compound they belong to. The source made the active and inactive calls. The rule behind the calls is not given here.

Tests used:
[1] = species: Rattus norvegicus; experiment: Inhibition of gastric H+/K(+)-ATPase activity in Sprague-Dawley rat microsomal vesicles at 10 umol; type: microsomes; conditions: Stomach, Microsome
Summary of the method: (§1)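 Rat gastric microsomes were prepared by density gradient and differential centrifugation. The medium held 40 mM Tris-HCl pH 7.4, 2 mM MgCl2, 10 mM KCl (water for blank) and […] vesicular protein. Compound was preincubated 30 min at 37 °C. Tris-ATP at 0.3, 1.0 or 3 mM was then added for 20 min and stopped with chilled 10% TCA. Released Pi was read at 530 nm; % inhibition vs control.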

[2] = species: Rattus norvegicus; experiment: Antisecretory activity in rat pylorus ligation-induced ulcer model determined by ratio of free acidity inhibition in drug treated to untreated control; type: functional
Summary of the method: (§2)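 Sprague Dawley rats (130-150 g) fasted 24 h with water ad libitum; pylorus ligated through a midline incision under ether anesthesia. Dosing oral, 1 h before ligation. Gastric juice free and total acidity titrated against 0.01 N NaOH, with Topfer's reagent and phenolphthalein as indicators. Values expressed as ratio of percent inhibition, treated vs control group.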

[3] = species: Rattus norvegicus; experiment: Antisecretory activity in rat pylorus ligation-induced ulcer model determined by ratio of total acidity inhibition in drug treated to untreated control; type: functional; summary of the method: as §2
[4] = species: Rattus norvegicus; experiment: Inhibition of p-NPPase in Sprague-Dawley rat microsomal vesicles at 10 uM in presence of 1.0 mM of p-NPP; type: microsomes; conditions: Microsome
Summary of the method: (§3)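 Rat gastric microsomes were assayed in 10 mM PIPES/Tris pH 7.0 with 5 mM KCl. Compound was preincubated 30 min at 37 °C. p-NPP at 1.0, 3.0 or 5.0 mM was added and incubated 20 min at 37 °C, then stopped with 0.5 N NaOH. p-Nitrophenol release was read at 410 nm; % inhibition vs control.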

[5] = species: Rattus norvegicus; experiment: Inhibition of gastric H+/K(+)-ATPase activity in Sprague-Dawley rat microsomal vesicles at 30 uM in presence of 1.0 mM of ATP; type: microsomes; conditions: Stomach, Microsome; summary of the method: as §1
[6] = species: Rattus norvegicus; experiment: Inhibition of p-NPPase in Sprague-Dawley rat microsomal vesicles at 3 uM in presence of 3.0 mM of p-NPP; type: microsomes; conditions: Microsome; summary of the method: as §3
[7] = species: Rattus norvegicus; experiment: Inhibition of p-NPPase in Sprague-Dawley rat microsomal vesicles at 3 uM in presence of 1.0 mM of p-NPP; type: microsomes; conditions: Microsome; summary of the method: as §3
[8] = tested on: Rattus norvegicus; experiment: Antisecretory activity in rat pylorus ligation-induced ulcer model assessed as inhibition of free acidity of gastric juice at 10 mg/kg; type: functional, organism-based; set-up: dose 10 mg/kg; summary of the method: as §2
[9] = species: Rattus norvegicus; experiment: Inhibition of p-NPPase in Sprague-Dawley rat microsomal vesicles at 30 uM in presence of 3.0 mM of p-NPP; type: microsomes; conditions: Microsome; summary of the method: as §3
[10] = species: Rattus norvegicus; experiment: Inhibition of gastric proton pump activity of gastric H(+)/K(+) ATPase in Sprague-Dawley rat microsomal vesicles before washing at 10 uM; type: microsomes; conditions: Stomach, Microsome
[11] = species: Rattus norvegicus; experiment: Inhibition of gastric proton pump activity of gastric H(+)/K(+) ATPase in Sprague-Dawley rat microsomal vesicles after washing at 10 uM; type: microsomes; conditions: Stomach, Microsome
[12] = species: Rattus norvegicus; experiment: Inhibition of gastric H+/K(+)-ATPase activity in Sprague-Dawley rat microsomal vesicles at 3 uM in presence of 1.0 mM of ATP; type: microsomes; conditions: Stomach, Microsome; summary of the method: as §1
[13] = species: Rattus norvegicus; experiment: Inhibition of p-NPPase in Sprague-Dawley rat microsomal vesicles at 30 uM in presence of 1.0 mM of p-NPP; type: microsomes; conditions: Microsome; summary of the method: as §3
[14] = species: Rattus norvegicus; experiment: Inhibition of gastric H+/K(+)-ATPase activity in Sprague-Dawley rat microsomal vesicles at 3 uM in presence of 3.0 mM of ATP; type: microsomes; conditions: Stomach, Microsome; summary of the method: as §1
[15] = species: Rattus norvegicus; experiment: Inhibition of p-NPPase in Sprague-Dawley rat microsomal vesicles at 10 uM in presence of 3.0 mM of p-NPP; type: microsomes; conditions: Microsome; summary of the method: as §3
[16] = species: Rattus norvegicus; experiment: Inhibition of gastric H+/K(+)-ATPase activity in Sprague-Dawley rat microsomal vesicles at 10 uM in presence of 0.3 mM of ATP; type: microsomes; conditions: Stomach, Microsome; summary of the method: as §1
[17] = tested on: Rattus norvegicus; experiment: Antisecretory activity in rat pylorus ligation-induced ulcer model assessed as inhibition of total acidity of gastric juice at 20 mg/kg; type: functional, organism-based; set-up: dose 20 mg/kg; summary of the method: as §2
[18] = species: Rattus norvegicus; experiment: Inhibition of p-NPPase in Sprague-Dawley rat microsomal vesicles at 30 uM in presence of 5.0 mM of p-NPP; type: microsomes; conditions: Microsome; summary of the method: as §3
[19] = species: Rattus norvegicus; experiment: Inhibition of p-NPPase in Sprague-Dawley rat microsomal vesicles at 10 uM in presence of 5.0 mM of p-NPP; type: microsomes; conditions: Microsome; summary of the method: as §3
[20] = species: Rattus norvegicus; experiment: Inhibition of p-NPPase in Sprague-Dawley rat microsomal vesicles at 100 uM in presence of 5.0 mM of p-NPP; type: microsomes; conditions: Microsome; summary of the method: as §3
[21] = species: Rattus norvegicus; experiment: Inhibition of gastric H+/K(+)-ATPase activity in Sprague-Dawley rat microsomal vesicles at 10 uM in presence of 1.0 mM of ATP; type: microsomes; conditions: Stomach, Microsome; summary of the method: as §1
[22] = species: Rattus norvegicus; experiment: Inhibition of gastric H+/K(+)-ATPase activity in Sprague-Dawley rat microsomal vesicles at 30 uM in presence of 3.0 mM of ATP; type: microsomes; conditions: Stomach, Microsome; summary of the method: as §1
[23] = species: Rattus norvegicus; experiment: Inhibition of gastric H+/K(+)-ATPase activity in Sprague-Dawley rat microsomal vesicles at 10 uM in presence of 3.0 mM of ATP; type: microsomes; conditions: Stomach, Microsome; summary of the method: as §1
[24] = species: Rattus norvegicus; experiment: Inhibition of gastric H+/K(+)-ATPase activity in Sprague-Dawley rat microsomal vesicles at 30 uM in presence of 0.3 mM of ATP; type: microsomes; conditions: Stomach, Microsome; summary of the method: as §1
[25] = species: Rattus norvegicus; experiment: Inhibition of gastric H+/K(+)-ATPase activity in Sprague-Dawley rat microsomal vesicles at 3 uM in presence of 0.3 mM of ATP; type: microsomes; conditions: Stomach, Microsome; summary of the method: as §1

inhibition [1]: 92%
Structure (SMILES): CC(C)(C)[C@H]1OC(=O)[C@@H]2CCC(=O)N21
Activity [2]: 0.61
Activity [3]: 0.49

inhibition [1]: 68%
Structure (SMILES): Cc1ccccc1CN1C(=O)CC[C@H]1C(=O)OC(C)(C)C
Activity [2]: 0.63
Activity [3]: 0.62

inhibition [1]: 92%
Structure (SMILES): CC(C)(C)OC(=O)[C@@H]1CCC(=O)N1Cc1ccccc1
Activity [2]: 0.34
Activity [3]: 0.52

inhibition [1]: 53%
Structure (SMILES): O=C(O)[C@@H]1CCC(=O)N1Cc1cccc2ccccc12
Activity [2]: 0.35
Activity [3]: 0.91

The next lines start with the compound.

Structure (SMILES): O=C(N[C@@H](COCc1ccccc1)C(=O)O)OCc1ccccc1
inhibition [1]: 59%
Activity [2]: 0.48
Activity [3]: 0.5

Structure (SMILES): O=C(O)[C@@H]1CCCN1C(=O)/C=C/c1ccccc1
inhibition [1]: 58%
Activity [2]: 0.65
Activity [3]: 0.76

Structure (SMILES): COc1ccc2[nH]c([S+]([O-])Cc3ncc(C)c(OC)c3C)nc2c1 (stereo not drawn)
inhibition [4]: 54%
inhibition [5]: 71%
inhibition [6]: 28%
inhibition [7]: 28%
Activity [8]: Active
inhibition [9]: 78%
inhibition [10]: 60%
inhibition [11]: 90%
inhibition [12]: 38%
inhibition [13]: 77%
inhibition [14]: 34%
inhibition [15]: 52%
inhibition [16]: 56%
Activity [17]: Active
inhibition [18]: 79%
inhibition [19]: 48%
inhibition [20]: 96%
inhibition [21]: 51%
inhibition [22]: 76%
inhibition [23]: 53%
inhibition [24]: 75%
inhibition [25]: 38%

Structure (SMILES): CC(C)(C)OC(=O)N[C@@H](CO)C(=O)O
inhibition [1]: 34%
Activity [2]: 0.71
Activity [3]: 0.72
